Values after ≈ are worked out from the molar mass of the structure shown.
How the values were obtained:
[1] = target: Human immunodeficiency virus type 1 protease (Human immunodeficiency virus 1, UniProt Q72874); experiment: Inhibition of HIV -1 protease
In short: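 Purified HIV-1 protease with the peptide substrate Ala-Ser-Glu-Asn-Tyr-Pro-Ile-Val-Glu-amide. Cleavage quantified by reverse-phase HPLC. Compounds tested as ammonium salts. Values are means of at least two experiments.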

MT4 [2] = experiment: Viral cytopathicity against HIV -2 (LAV-2 rod)strain determined in MT-4 cells; type: functional, cell-based; details: Homo sapiens
Homo sapiens [3] = species on record: Homo sapiens; experiment: Inhibition of p24 production in Peripheral blood lymphocytes; type: functional, organism-based
In short: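 Phytohemagglutinin-stimulated peripheral blood lymphocytes infected with HIV-1 WUJO. Read-out is virion-associated p24 production. Compounds tested as ammonium salts. Values are means of at least two experiments.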

Homo sapiens [4] = species on record: Homo sapiens; experiment: Cytotoxical effect against PBL cell lines was determined by reduction of cellular viability; type: functional
In short: (§1)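 Compounds tested as ammonium salts. Cytotoxicity in CEM-SS, MT-4 or PBL cultures taken from the reduction in cellular viability. Values are means of at least two separate experiments.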

MOLT-4 [5] = experiment: Giant cell formation between HIV-2 (LAV-2 rod) infected HUT-78 cells and uninfected MOLT-4(clone-8)cells; type: functional, cell-based; details: Homo sapiens
In short: (§2)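 Syncytium assay: HUT-78 cells persistently infected with HIV-1 (HTLV-IIIB) or HIV-2 (LAV-2ROD) were co-cultured with uninfected MOLT-4 (clone 8) cells, and giant-cell formation was scored. Compounds tested as ammonium salts. Values are means of at least two experiments.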

[6] = target: Human immunodeficiency virus type 1 integrase (Human immunodeficiency virus 1, UniProt Q7ZJM1); experiment: Inhibition of HIV -1 Integrase
Human immunodeficiency virus type 1 integrase, sequence (Q7ZJM1 whole entry): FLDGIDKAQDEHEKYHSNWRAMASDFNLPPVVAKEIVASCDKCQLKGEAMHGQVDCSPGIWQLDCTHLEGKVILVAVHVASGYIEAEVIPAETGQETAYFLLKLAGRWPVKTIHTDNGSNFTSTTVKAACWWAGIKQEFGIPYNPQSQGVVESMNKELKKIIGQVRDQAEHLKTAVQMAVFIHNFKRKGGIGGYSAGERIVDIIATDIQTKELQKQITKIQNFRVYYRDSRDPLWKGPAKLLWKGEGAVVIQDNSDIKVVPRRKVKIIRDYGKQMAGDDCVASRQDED
In short: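 Purified HIV-1 integrase. 3'-processing and strand-transfer (integration) activities were measured with synthetic double-stranded oligonucleotides mimicking viral DNA ends. Compounds tested as ammonium salts. Values are means of at least two experiments.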

HEL [7] = experiment: Antiviral activity was determined against Vesicular stomatitis virus in HEL cells by measuring concentration required to reduce virus induced cytopathogenicity by 50%.; type: functional, cell-based; details: Homo sapiens
HEL [8] = experiment: Antiviral activity was determined against Herpes simplex virus -1 TK- in HEL cells by measuring concentration required to reduce virus induced cytopathogenicity by 50%.; type: functional, cell-based; details: Homo sapiens
HEL [9] = experiment: Antiviral activity was determined against (Herpes simplex virus -2) by concentration required to reduce virus induced cytopathogenicity by 50%.; type: functional, cell-based; details: Homo sapiens
HEL [10] = experiment: Antiviral activity against HEL cells by measuring minimum cytotoxic concentration that causes a microscopically detectable alteration of normal cell morphology after 2 day of treatment.; type: functional; details: Homo sapiens, 48 h
HEL [11] = experiment: Antiviral activity was determined against Human cytomegalovirus (strain Davis) in HEL cells by measuring concentration required to reduce virus induced cytopathogenicity by 50%.; type: functional, cell-based
HEL [12] = experiment: Antiviral activity was determined against Herpes simplex virus -1 in HEL cells by measuring concentration required to reduce virus induced cytopathogenicity by 50%.; type: functional, cell-based; details: Homo sapiens
HEL [13] = experiment: Antiviral activity was determined against Herpes simplex virus -1 TK-/TK+ in HEL cells by measuring concentration required to reduce virus induced cytopathogenicity by 50%.; type: functional, cell-based; details: Homo sapiens
MT4 [14] = experiment: Cytotoxical effect against MT-4 cell lines was determined by reduction of cellular viability; type: functional; details: Homo sapiens; in short: as §1
CCRF-CEM = experiment: Cytotoxical effect against CEM cell lines was determined by reduction of cellular viability; type: functional; details: Homo sapiens; in short: as §1
MT4 [15] = experiment: Viral cytopathicity against HIV -I (HTLV-IIIb) strain determined in MT-4 cells; type: functional, cell-based; details: Homo sapiens
MOLT-4 [16] = experiment: Giant cell formation between HIV-1 (HTLV-IIIB) infected HUT-78 cells and uninfected MOLT-4(clone-8)cells; type: functional, cell-based; details: Homo sapiens; in short: as §2
HEL [17] = experiment: Antiviral activity was determined against Vaccinia virus in HEL cells by measuring concentration required to reduce virus induced cytopathogenicity by 50%.; type: functional, cell-based; details: Homo sapiens
MDCK [18] = experiment: Antiviral activity against MDCK cells by measuring minimum cytotoxic concentration that causes a microscopically detectable alteration of normal cell morphology after 2 day of treatment.; type: functional; details: Canis lupus familiaris, 48 h
HeLa [19] = experiment: Antiviral activity was determined against Respiratory syncytial virus(strain Long) in HeLa cells by measuring concentration required to reduce virus induced cytopathogenicity by 50%.; type: functional, cell-based; details: Homo sapiens
In short: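 RSV cytopathicity in HeLa cells. Compound added immediately after virus infection and left in the culture. Virus-induced cytopathogenicity scored at day 5 post-infection. IC50 in μg/mL.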

Vero [20] = experiment: Antiviral activity against Vero cells by measuring minimum cytotoxic concentration that causes a microscopically detectable alteration of normal cell morphology after 2 day of treatment.; type: functional; details: Chlorocebus sabaeus, 48 h
MDCK [21] = experiment: Antiviral activity was determined against Influenza virus A(strain Ishikawa) in MDCK cells by measuring concentration required to reduce virus induced cytopathogenicity by 50%.; type: functional, cell-based; details: Canis lupus familiaris
In short: (§3)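 Tested in MDCK cells, with compound applied right after infection and left on. Cytopathic effect of influenza A (Ishikawa) or B (Singapore) was read at day 5 pi. IC50 is the concentration halving cytopathogenicity, in µg/mL.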

Vero [22] = experiment: Antiviral activity was determined against Tacaribe virus in Vero cells by measuring concentration required to reduce virus induced cytopathogenicity by 50%.; type: functional, cell-based; details: Chlorocebus sabaeus
Vero [23] = experiment: Antiviral activity was determined against Junin virus in Vero cells by measuring concentration required to reduce virus induced cytopathogenicity by 50%.; type: functional, cell-based; details: Chlorocebus sabaeus
HeLa [24] = experiment: Antiviral activity against HeLa cells by measuring minimum cytotoxic concentration that causes a microscopically detectable alteration of normal cell morphology after 2 day of treatment.; type: functional; details: Homo sapiens, 48 h
MDCK [25] = experiment: Antiviral activity was determined against Influenza virus B(strain Singapore) MDCK cells by measuring concentration required to reduce virus induced cytopathogenicity by 50%.; type: functional, cell-based; details: Canis lupus familiaris; in short: as §3

Row | SMILES | IC50 [1] [µM] | IC50 (MT4 [2]) [µM] | IC50 (Homo sapiens [3]) [µM] | CC50 (Homo sapiens [4]) [µM] | IC50 (MOLT-4 [5]) [µM] | IC50 [6] [µM] | IC50 (HEL [7]) [µg/mL] | IC50 (HEL [8]) [µg/mL] | IC50 (HEL [9]) [µg/mL] | MCC (HEL [10]) [µg/mL] | IC50 (HEL [11]) [µg/mL] | IC50 (HEL [12]) [µg/mL] | IC50 (HEL [13]) [µg/mL] | CC50 (MT4 [14]) [µM] | CC50 (CCRF-CEM) [µM] | IC50 (MT4 [15]) [µM] | IC50 (MOLT-4 [16]) [µM] | IC50 (HEL [17]) [µg/mL] | MCC (MDCK [18]) [µg/mL] | IC50 (HeLa [19]) [µg/mL] | also measured
1 | CC(C)CCCC(C)[C@H]1CC[C@H]2[C@@H]3CCC4C[C@@H](CCC=C(c5cc(Cl)c(O)c(C(=O)O)c5)c5cc(Cl)c(O)c(C(=O)O)c5)CC[C@]4(C)[C@H]3CC[C@]12C (stereo not given in full) | 1.5 | 4 | 33 | 67 | 25 | 25 | 10 (≈ 13 µM) | > 20 | 7.4 (≈ 9.64 µM) | > 100 | 2.7 (≈ 3.52 µM) | 10 (≈ 13 µM) | 20 (≈ 26 µM) | > 125 | > 200 | 1.8 | 25 | > 20 |  |  | 
2 | CC(C)CCCC(C)[C@H]1CC[C@H]2[C@@H]3CCC4CC(=C(c5cc(Cl)c(O)c(C(=O)O)c5)c5cc(Cl)c(O)c(C(=O)O)c5)CC[C@]4(C)[C@H]3CC[C@]12C (stereo not given in full) | 0.35 | 6 | 59.3 | 78 | 24 | > 100 | > 20 | > 20 | 12 (≈ 16.5 µM) | > 50 | 2.35 (≈ 3.24 µM) | > 20 | > 20 | 36.7 | > 200 | 2.5 | 24 | > 20 | > 200 | 20 (≈ 27.6 µM) | MCC (Vero [20]): 200 µg/mL; IC50 (MDCK [21]): 14 µg/mL (≈ 19.3 µM); IC50 (Vero [22]): 20 µg/mL (≈ 27.6 µM); IC50 (Vero [23]): 16 µg/mL (≈ 22 µM); MCC (HeLa [24]): 100 µg/mL; IC50 (MDCK [25]): > 200 µg/mL
3 | CC(CCC=C(c1cc(Cl)c(O)c(C(=O)O)c1)c1cc(Cl)c(O)c(C(=O)O)c1)[C@H]1CC[C@H]2[C@@H]3CC[C@@H]4CC(F)(F)CC[C@]4(C)[C@H]3CC[C@]12C (stereo not given in full) | 0.39 | 3.5 | 24 | 69.5 | 24 | 2.2 | > 20 | > 20 | > 20 | 50 | 11 (≈ 15.3 µM) | 20 (≈ 27.8 µM) | > 20 | 34 | 38.5 | 27.7 | 8 | 20 (≈ 27.8 µM) | 12 | 4 (≈ 5.56 µM) | MCC (Vero [20]): 20 µg/mL; IC50 (MDCK [21]): > 12 µg/mL; IC50 (Vero [22]): > 5 µg/mL; IC50 (Vero [23]): > 5 µg/mL; MCC (HeLa [24]): 20 µg/mL; IC50 (MDCK [25]): > 12 µg/mL
